Measurements: ChEMBL document CHEMBL3217420, “Design, synthesis and initial biological evaluation of a novel pladienolide analog scaffold” (Medchemcomm, 2011)
Calls of active or inactive are those of the source. The rule behind the calls is not given here.

Columns and labels:
Format in all cases: functional, cell-based
[1] = tested on: MCF7; assay: Cytotoxicity in human MCF7 cells assessed as growth inhibition after 72 hrs by XTT assay; conditions: MCF7, 72 h
Summary of the method: (§1)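 XTT assay after 72 h continuous compound exposure. IC50 is the concentration that inhibits growth to 50% of the DMSO vehicle-treated control. It was calculated by sigmoidal fitting of dose-response curves. Values are mean ± standard error of 3 independent experiments.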

[2] = tested on: SK-MEL-2; assay: Modulation of MDM2 mRNA splicing in human SK-MEL-2 cells assessed as formation of two spliced MDM2 mRNA variants at 10 uM after 6 hrs by blotting assay
Summary of the method: (§2)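 SK-MEL-2 melanoma cells were exposed to DMSO vehicle or to the designated compound concentrations for 6 hours. MDM2 mRNA was then examined for the properly spliced form and for alternatively spliced variant forms.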

[3] = tested on: SK-MEL-2; assay: Modulation of MDM2 mRNA splicing in human SK-MEL-2 cells assessed as increase in properly spliced MDM2 mRNA at 1 uM after 6 hrs by blotting assay; summary of the method: as §2
[4] = Cytotoxicity in human JeKo1 cells assessed as growth inhibition after 72 hrs by XTT assay; conditions: JeKo-1, 72 h; summary of the method: as §1
[5] = tested on: PC-3; assay: Cytotoxicity in human PC3 cells assessed as growth inhibition after 72 hrs by XTT assay; conditions: PC-3, 72 h; summary of the method: as §1
[6] = tested on: MOLT-4; assay: Cytotoxicity in human MOLT4 cells assessed as growth inhibition after 72 hrs by XTT assay; conditions: MOLT-4, 72 h; summary of the method: as §1
[7] = tested on: SK-MEL-2; assay: Cytotoxicity in human SK-MEL-2 cells assessed as growth inhibition after 72 hrs by XTT assay; conditions: SK-MEL-2, 72 h; summary of the method: as §1
[8] = tested on: NCI-H226; assay: Cytotoxicity in human NCI-H226 cells assessed as growth inhibition after 72 hrs by XTT assay; conditions: NCI-H226, 72 h; summary of the method: as §1
[9] = tested on: SK-MEL-2; assay: Modulation of MDM2 mRNA splicing in human SK-MEL-2 cells assessed as increase in properly spliced MDM2 mRNA at 10 to 100 uM after 6 hrs by blotting assay; summary of the method: as §2
[10] = tested on: SK-MEL-2; assay: Modulation of MDM2 mRNA splicing in human SK-MEL-2 cells assessed as formation of two spliced MDM2 mRNA variants at 10 to 100 uM after 6 hrs by blotting assay; summary of the method: as §2
[11] = tested on: SK-MEL-2; assay: Modulation of MDM2 mRNA splicing in human SK-MEL-2 cells assessed as formation of two spliced MDM2 mRNA variants at 100 uM after 6 hrs by blotting assay; summary of the method: as §2
[12] = tested on: SK-MEL-2; assay: Modulation of MDM2 mRNA splicing in human SK-MEL-2 cells assessed as increase in properly spliced MDM2 mRNA at 10 to 25 uM after 6 hrs by blotting assay; summary of the method: as §2

Row | Structure (SMILES) | IC50 [1] [µM] | Activity [2] | Activity [3] | IC50 [4] [µM] | IC50 [5] [µM] | IC50 [6] [µM] | IC50 [7] [µM] | IC50 [8] [µM] | Activity [9] | Activity [10] | Activity [11] | Activity [12]
1 | CC(/C=C/[C@H]1OC(C)(C)C[C@@]2(CO2)[C@@H]1O)=C\C[C@H]1OC[C@@H](NC(=O)/C=C\[C@H](C)OC(=O)C(C)C)CO1 | 1.69 | Active | Active | 0.29 | 4.16 | 0.66 | 0.7 | > 10 |  |  |  | 
2 | COc1ccc(COC/C=C(\C)[C@@H]2C/C=C/[C@H](OC(C)=O)[C@](C)(O)CCCCC(=O)O2)cc1 |  |  |  |  |  |  | > 20 |  | Active | inactive |  | 
3 | CC(=O)O[C@H]1/C=C/C[C@@H](/C(C)=C/C=C/CC[C@H]2O[C@@H]2C[C@H](C)O[Si](C)(C)C(C)(C)C)OC(=O)CCCC[C@@]1(C)O | 19.2 |  |  | 11.6 | 18 | 15.5 | 10.7 | > 20 |  |  | Active | Active
4 | CC(=O)O[C@@H](C)/C=C\C(=O)N[C@H]1CC[C@@H](C/C=C(C)/C=C/[C@H]2OC(C)(C)C[C@@]3(CO3)[C@@H]2O)CC1 | 0.72 |  |  | 0.11 | 2.02 | 0.18 | 0.39 | > 10 |  |  |  | 
5 | CC(=O)O[C@H]1/C=C/C[C@@H](/C(C)=C/C=C/CC[C@H]2O[C@@H]2C[C@H](C)O)OC(=O)CCCC[C@@]1(C)O (mixture of isomers) |  |  |  | > 20 | > 20 |  | > 20 |  |  |  |  | 
